Source: ChEMBL document CHEMBL4017507 (J Med Chem, 2017)

Key:
[1] = system: CCRF-CEM; test: Cytostatic activity human CEM cells assessed as reduction in cell viability after 72 hrs by cell counting method; type: cell-based; conditions: ccrf-cem, 72 h
How it was run: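 (5–7.5) × 10^? CEM cells per well were grown with compound for 72 h at 37 °C under humidified CO2. Cells were counted in a Coulter counter.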

[2] = system: MT4; test: Cytotoxicity against human MT4 cells assessed as reduction in cell viability by cell counting method; type: cell-based
How it was run: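 MT-4 cultures, untreated or treated, were assessed with an automated cell counter using propidium iodide staining to enumerate total and dead cells.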

[3] = system: Human alphaherpesvirus 3; test: Antiviral activity against thymidine kinase deficient Varicella-Zoster virus 07-1 infected in human HEL cells assessed as inhibition of virus-induced cytopathic effect; type: functional, cell-based; conditions: Human alphaherpesvirus 3, 07-1, HEL
How it was run: (§1)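 Confluent HEL fibroblast cultures were inoculated with 20 PFU of VZV in the presence of varying compound concentrations. Plaque formation was recorded once untreated infected controls reached completion.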

[4] = system: Human betaherpesvirus 5; test: Antiviral activity against human cytomegalovirus Davis infected in human HEL cells assessed as inhibition of virus-induced cytopathic effect; type: functional, cell-based; conditions: Human betaherpesvirus 5, Davis
How it was run: (§2)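 Confluent HEL fibroblast monolayers were inoculated in 96-well plates with 100 CCID50 of virus in the presence of serially varied compound concentrations. Cytopathicity was scored once untreated infected controls reached full CPE.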

[5] = system: Human immunodeficiency virus 1; test: Antiviral activity against HIV1 X4LAI.04 infected in human MT4 cells assessed as decrease in viral replication by p24gag-based luminex assay; type: functional, cell-based; conditions: Human immunodeficiency virus 1, X4LAI.04, MT4
How it was run: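 10^6 MT-4 cells were infected with HIV-1 X4LAI.04 (7 ng p24) for 2 h at 37 °C, then washed with PBS and resuspended. Compounds were added and cultures were kept 3 days at 37 °C. Supernatant p24 was measured by bead-based Luminex. Inhibition was calculated as (1 − p24 treated/p24 untreated) × 100, and EC50 was derived from it.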

[6] = system: Human alphaherpesvirus 1; test: Antiviral activity against Herpes simplex virus 1 KOS infected in human HEL cells assessed as inhibition of virus-induced cytopathic effect; type: functional, cell-based; conditions: Human alphaherpesvirus 1, KOS; how it was run: as §2
[7] = system: HEL; test: Cytotoxicity against human HEL cells assessed as cell growth inhibition by cell counting method; type: cell-based
[8] = system: Human alphaherpesvirus 2; test: Antiviral activity against Herpes simplex virus 2 G infected in human HEL cells assessed as inhibition of virus-induced cytopathic effect; type: functional, cell-based; conditions: Human alphaherpesvirus 2, strain G; how it was run: as §2
[9] = system: Human betaherpesvirus 5; test: Antiviral activity against human cytomegalovirus AD-169 infected in human HEL cells assessed as inhibition of virus-induced cytopathic effect; type: functional, cell-based; conditions: Human betaherpesvirus 5, AD-169, HEL; how it was run: as §2
[10] = system: Human alphaherpesvirus 1; test: Antiviral activity against ACV-resistant thymidine kinase deficient Herpes simplex virus 1 KOS infected in human HEL cells assessed as inhibition of virus-induced cytopathic effect; type: functional, cell-based; conditions: Human alphaherpesvirus 1, KOS; how it was run: as §2
[11] = system: Human alphaherpesvirus 3; test: Antiviral activity against Varicella-Zoster virus OKA infected in human HEL cells assessed as inhibition of virus-induced cytopathic effect; type: functional, cell-based; conditions: Human alphaherpesvirus 3, strain Oka vaccine; how it was run: as §1
[12] = Cytotoxicity against human HEL cells assessed as alteration to cell morphology by microscopic analysis; type: cell-based
How it was run: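 Minimal cytotoxic concentration is the compound concentration giving a microscopically visible alteration of HEL cell morphology, scored in the antiviral assay cultures.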

[13] = system: Human immunodeficiency virus 1; test: Antiviral activity against HIV1 X4LAI.04 infected in human tonsillar tissues assessed as inhibition of virus-induced cytopathic effect by p24gag-based luminex assay; type: functional; conditions: Human immunodeficiency virus 1, X4LAI.04
How it was run: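 Tonsillectomy tissue blocks of 2–3 mm³ were cultured on collagen sponge gels at the air–liquid interface, 27 blocks per donor per condition. Blocks were pretreated with compound overnight, infected with HIV-1 X4LAI.04 and cultured 12 days, with drug replenished at each medium change every 3 days. Medium p24 was measured by Luminex. Inhibition was calculated against untreated tissue, and EC50 was derived from it.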

COc1nc(N)nc2c1ncn2CCC(COP(=O)(N[C@@H](C)C(=O)OCc1ccccc1)Oc1ccccc1)COP(=O)(N[C@@H](C)C(=O)OCc1ccccc1)Oc1ccccc1 (some centres undefined)
CC50 [1]: 19 µM
IC50 [2]: 20 µM
EC50 [3]: 20 µM
EC50 [4]: 37 µM
EC50 [5]: 12 µM
EC50 [6]: 100 µM
CC50 [7]: 25 µM
EC50 [8]: > 100 µM
EC50 [9]: > 50 µM
EC50 [10]: 100 µM
EC50 [11]: 22 µM
MCC [12]: 50 to 100 µM

CCOC(=O)[C@H](C)NP1(=O)OCC(OCn2cnc3c(=O)[nH]c(N)nc32)CO1 (some centres undefined)
IC50 [2]: > 150 µM
EC50 [5]: 22 µM
EC50 [13]: 4.6 µM

CC(C)(NP(=O)(OCC(CO)CCn1cnc2c(=O)[nH]c(N)nc21)Oc1ccccc1)C(=O)OCc1ccccc1 (centres undefined)
CC50 [1]: 252 µM
IC50 [2]: > 150 µM
EC50 [3]: > 50 µM
EC50 [4]: > 50 µM
EC50 [5]: 68 µM
EC50 [6]: 29 µM
CC50 [7]: > 50 µM
EC50 [8]: 39 µM
EC50 [9]: > 50 µM
EC50 [10]: 100 µM
EC50 [11]: > 50 µM
MCC [12]: 50 to 100 µM

CCC(C)(C)COC(=O)[C@H](C)NP(=O)(OCC(CO)CCn1cnc2c(OC)nc(N)nc21)Oc1cccc2ccccc12 (some centres undefined)
CC50 [1]: 18 µM
IC50 [2]: 17 µM
EC50 [3]: 9.7 µM
EC50 [4]: > 50 µM
EC50 [5]: 24 µM
EC50 [6]: 11 µM
CC50 [7]: 28 µM
EC50 [8]: 10 µM
EC50 [9]: 43 µM
EC50 [10]: ≥ 20 µM
EC50 [11]: 4.4 µM
MCC [12]: 50 to 100 µM

C[C@H](NP(=O)(OCC(COP(=O)(N[C@@H](C)C(=O)OCc1ccccc1)Oc1cccc2ccccc12)SCn1cnc2c(=O)[nH]c(/N=C/N(C)C)nc21)Oc1cccc2ccccc12)C(=O)OCc1ccccc1 (some centres undefined)
CC50 [1]: 17 µM
IC50 [2]: 4 µM
EC50 [3]: > 20 µM
EC50 [4]: > 50 µM
EC50 [5]: 9 µM
EC50 [6]: > 100 µM
CC50 [7]: 30 µM
EC50 [8]: > 100 µM
EC50 [9]: > 50 µM
EC50 [10]: > 100 µM
EC50 [11]: > 20 µM
MCC [12]: 50 to 100 µM

COc1nc(N)nc2c1ncn2CCC(CO)COP(=O)(N[C@@H](C)C(=O)OCc1ccccc1)Oc1cccc2ccccc12 (some centres undefined)
CC50 [1]: 27 µM
IC50 [2]: 12 µM
EC50 [3]: 23 µM
EC50 [4]: 50 µM
EC50 [5]: 23 µM
EC50 [6]: 38 µM
CC50 [7]: 49 µM
EC50 [8]: 20 µM
EC50 [9]: > 50 µM
EC50 [10]: 20 µM
EC50 [11]: 17 µM
MCC [12]: 50 to 100 µM

CC(C)(NP(=O)(OCC(CCn1cnc2c(=O)[nH]c(N)nc21)COP(=O)(NC(C)(C)C(=O)OCc1ccccc1)Oc1ccccc1)Oc1ccccc1)C(=O)OCc1ccccc1 (centres undefined)
CC50 [1]: 100 µM
IC50 [2]: 30 µM
EC50 [3]: 20.6 µM
EC50 [4]: > 50 µM
EC50 [5]: 19 µM
EC50 [6]: > 100 µM
CC50 [7]: > 100 µM
EC50 [8]: > 100 µM
EC50 [9]: > 50 µM
EC50 [10]: > 100 µM
EC50 [11]: 10.3 µM
MCC [12]: 50 to 100 µM

COc1nc(N)nc2c1ncn2CCC(COP(=O)(N[C@@H](C)C(=O)OCC(C)(C)C)Oc1cccc2ccccc12)COP(=O)(N[C@@H](C)C(=O)OCC(C)(C)C)Oc1cccc2ccccc12 (some centres undefined)
CC50 [1]: 4.6 µM
IC50 [2]: 5 µM
EC50 [3]: 7.7 µM
EC50 [4]: 20 µM
EC50 [5]: 8.2 µM
EC50 [6]: > 100 µM
CC50 [7]: 2.5 µM
EC50 [8]: > 100 µM
EC50 [9]: 15 µM
EC50 [10]: > 100 µM
EC50 [11]: 4.3 µM
MCC [12]: 20 to 100 µM

COc1nc(N)nc2c1ncn2CCC(CO)COP(=O)(N[C@@H](C)C(=O)OCC(C)(C)C)Oc1cccc2ccccc12 (some centres undefined)
CC50 [1]: 17 µM
IC50 [2]: 35 µM
EC50 [3]: 6.2 µM
EC50 [4]: 40 µM
EC50 [5]: 41 µM
EC50 [6]: 9 µM
CC50 [7]: 7.6 µM
EC50 [8]: 9 µM
EC50 [9]: 50 µM
EC50 [10]: 15 µM
EC50 [11]: 2 µM
MCC [12]: 50 to 100 µM

C[C@H](NP(=O)(OCC(CCn1cnc2c(=O)[nH]c(N)nc21)COP(=O)(N[C@@H](C)C(=O)OCc1ccccc1)Oc1ccccc1)Oc1ccccc1)C(=O)OCc1ccccc1 (some centres undefined)
CC50 [1]: 76 µM
IC50 [2]: 10 µM
EC50 [3]: 41.5 µM
EC50 [4]: > 50 µM
EC50 [5]: 8 µM
EC50 [6]: > 100 µM
CC50 [7]: ≥ 100 µM
EC50 [8]: > 100 µM
EC50 [9]: > 50 µM
EC50 [10]: > 100 µM
EC50 [11]: 16.3 µM
MCC [12]: 50 to 100 µM

CC(C)(NP(=O)(OCC(CCn1cnc2c(=O)[nH]c(N)nc21)COP(=O)(NC(C)(C)C(=O)OCc1ccccc1)Oc1cccc2ccccc12)Oc1cccc2ccccc12)C(=O)OCc1ccccc1 (centres undefined)
CC50 [1]: > 250 µM
IC50 [2]: > 150 µM
EC50 [3]: > 50 µM
EC50 [4]: > 50 µM
EC50 [5]: > 150 µM
EC50 [6]: > 20 µM
CC50 [7]: > 100 µM
EC50 [8]: > 20 µM
EC50 [9]: > 50 µM
EC50 [10]: > 20 µM
EC50 [11]: > 50 µM
MCC [12]: 50 to 100 µM

CCC(C)(C)COC(=O)[C@H](C)NP(=O)(OCC(CCn1cnc2c(OC)nc(N)nc21)COP(=O)(N[C@@H](C)C(=O)OCC(C)(C)CC)Oc1cccc2ccccc12)Oc1cccc2ccccc12 (some centres undefined)
CC50 [1]: 7.2 µM
IC50 [2]: 9 µM
EC50 [3]: 9.5 µM
EC50 [4]: > 20 µM
EC50 [5]: 5.6 µM
EC50 [6]: > 100 µM
CC50 [7]: 5 µM
EC50 [8]: > 100 µM
EC50 [9]: > 20 µM
EC50 [10]: > 100 µM
EC50 [11]: 6.4 µM
MCC [12]: 50 to 100 µM

C[C@H](NP(=O)(OCC(CCn1cnc2c(Cl)nc(N)nc21)COP(=O)(N[C@@H](C)C(=O)OCc1ccccc1)Oc1ccccc1)Oc1ccccc1)C(=O)OCc1ccccc1 (some centres undefined)
CC50 [1]: 14 µM
IC50 [2]: 20 µM
EC50 [3]: 44.1 µM
EC50 [4]: > 100 µM
EC50 [5]: 7 µM
EC50 [6]: > 100 µM
CC50 [7]: 4 µM
EC50 [8]: > 100 µM
EC50 [9]: > 100 µM
EC50 [10]: > 100 µM
EC50 [11]: 44 µM
MCC [12]: > 100 µM

COC(=O)[C@H](C)NP(=O)(OCC(CO)CCn1cnc2c(OC)nc(N)nc21)Oc1cccc2ccccc12 (some centres undefined)
CC50 [1]: 15 µM
IC50 [2]: 10 µM
EC50 [3]: 25 µM
EC50 [4]: 14 µM
EC50 [5]: 16 µM
EC50 [6]: > 100 µM
CC50 [7]: 37 µM
EC50 [8]: > 100 µM
EC50 [9]: 32 µM
EC50 [10]: > 100 µM
EC50 [11]: 13 µM
MCC [12]: 50 to 100 µM
